Compound activity deposited in PubChem by several laboratories.
T cruzi repl: inhibitors of intracellular T. cruzi growth, primary screen, luminescence, NIH3T3 host cells; T. cruzi beta-gal in NIH3T3, 90 h; inhibition, % (no concentration beside the values); 300,000 tested, 1.4% active;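 active = mean inhibition across valid replicates above about 55%, limit read from the data; inconclusive = mean below that limit but half or more replicates reach it; inactive = mean below it, under half of replicates reach it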;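 note: signal also drops with host cell toxicity which is not excluded here; 0% = plate median of DMSO wells and 100% = zero luminescence signal; higher percent means less beta-gal luminescence so fewer parasites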
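compound dosing = single 50 nL compound addition per well in DMSO | material = NIH/3T3 host cells with β-galactosidase reporter T. cruzi | input = 5,000 host fibroblasts per well | timing = ≥90 h infection period, 3 h prior cell attachment | read-out basis = percent inhibition of parasite-derived β-gal signal | detection = GalScreen β-gal luminescence, detergent lysis, 60 min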
Beta cell apopt: inhibitors of cytokine-induced beta cell apoptosis, primary screen, luminescence; protection from apoptosis, % (no concentration beside the values); INS-1E cytokine-induced death, ATP luminescence, 48 h; percent of positive-control rescue, neutral wells zero; 300,000 tested, 0.8% active;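 active = Every replicate reaches about 75%, or at least half do and their mean reaches it too, limit read from the data; inconclusive = At least half of replicates reach the limit but their mean does not; inactive = Under half of replicates reach the limit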;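 note: 0% = cytokine-treated negative control wells and 100% = positive control rescue; higher means more ATP so stronger rescue from cytokine killing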
Mdm2-MdmX inh: inhibitors of human Mdm2-MdmX association, primary screen, cell-based, luminescence, split luciferase, SaOS-2, uHTS | inhibition, % at 8 µM | 330,000 tested, 3% active | Protein Mdm4 (Homo sapiens) + E3 ubiquitin-protein ligase Mdm2 (Homo sapiens), … | SaOS-2 split-luciferase Mdm2/MdmX complementation;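 active = inhibition of at least 50% at 8 µM in the primary screen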
UPR XBP1 act: activators of adaptive XBP1 UPR arm, primary screen, cell-based, CHO-XBP1 luciferase reporter, luminescence, uHTS. AID 463104, 2010. activation, % at 20 µM. 330,000 tested, 0.33% active. IRE1-XBP1 UPR activation; percent of tunicamycin response, DMSO as zero;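 active = versus positive control, 20 µM dose yields 30% or more activation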;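 note: 100% = tunicamycin at 10 µg/mL and 0% = DMSO only wells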
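Assay system: IRE1-XBP1 luciferase reporter CHO line. Input: 1000 cells/well. Buffer or medium: F12 with 10% serum. Doses: 20 µM, 1% DMSO. Times: overnight seeding at 37 °C, 6 h compound treatment at 37 °C. Technique: Steady-Glo luciferase glow luminescence, 10 min after reagent addition.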
CSC inhib: cancer stem cell viability inhibitors, primary screen, luminescence; inhibition, % at 7.5 µM; AID 2717, 2010; cancer stem cell-like cells viability; 300,000 tested, 1.1% active; in the data active = inhibition above about 75%; inconclusive = no clear call, values can overlap the other calls; tested in HMLE shEcad cells
UPR CHOP act: activators of apoptotic CHOP UPR arm, primary screen, cell-based, CHO-CHOP luciferase reporter, luminescence, uHTS. UPR activation; percent of tunicamycin response over DMSO baseline. activation, % at 10 µM. 330,000 tested, 0.34% active;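 active = at 10 µM dose, activation of 40% or more, normalized to positive control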;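 note: 100% = tunicamycin at 10 µg/mL and 0% = DMSO alone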
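Evaluation: % reporter activation, DMSO baseline versus tunicamycin full activation; System: CHO-CHOP luciferase reporter cell line; Input: 500 cells/well; Incubation: 6 h compound treatment, 37 °C; Measured by: Steady-Glo luciferase luminescence; Dosing: one dose, 10 µM in 0.5% DMSO; Buffer or medium: F12 medium, 10% FBS; Benchmarks: positive tunicamycin 10 µg/mL, negative DMSO alone.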
Mdm2 MdmX conf: Mdm2-MdmX complex disruptors, retested hits, confirmation, luminescence, single concentration; shares compounds with Mdm2-MdmX inh; Mdm2-MdmX binding, luminescent assay; inhibition, % at 8 µM; 10,000 tested, 55% active; AID 489028, 2010; in the data active = inhibition above about 40%
Full FLuc ctr: full-length luciferase signal inhibition, confirmation, counter-screen for Mdm2/MdmX interaction inhibitor project, cell-based, single concentration, SaOS-2; shares compounds with Mdm2-MdmX inh; SaOS-2 full-length luciferase counterscreen, luminescence; inhibition, % at 8 µM; 6,200 tested, 77% active;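 active = mean inhibition at 8 µM reaching about 37%, which flags the compound as non-specific, limit read from the data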;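 note: p53-null SaOS-2 cells with luciferase driven by a doxycycline-inducible promoter; compound on cells about two nights before reading with doxycycline added after day one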
* hit, by the source's call; u = inconclusive; x = not tested or not shown. Only some compounds are listed: those with a hit (about 5% of all), similar ones and a draw of the others.

SMILES	T cruzi repl	Beta cell apopt	Mdm2-MdmX inh	UPR XBP1 act	CSC inhib	UPR CHOP act	Mdm2 MdmX conf	Full FLuc ctr
COc1ccc(C(NC(=O)C2CCCCC2)c2c(O)ccc3ccccc23)cc1 (stereo not drawn)	30.6	3.9	52.6*	-2.4	17.2	-0.5	12.9	x
O=C(O)CCCNS(=O)(=O)c1ccc(NCc2ccccc2)c(C(=O)O)c1	-10.6	-2.2	-17.6	1.9	-1.6	-1.8	x	x
COc1ccccc1C1c2ccc3ccccc3c2Oc2ncn(CCCO)c(=N)c21 (stereo not drawn)	40.8	13.0	73.9*	0.9	17.2	1.7	42.8*	60.8*
O=C(Nc1nc(-c2ccccn2)cs1)c1ccc([N+](=O)[O-])o1	46.9	90.2*	76.7*	2.5	47.3	0.9	68.0*	37.2*
COc1ccc2[nH]c3c(c2c1)CCN1C(=O)C(CC(=O)NCC24CC5CC(CC(C5)C2)C4)C[C@H](C(=O)N(C(C)C)C(C)C)[C@@]31C (stereo partly drawn)	x	x	30.5	9.4	x	1.7	x	x
Cc1ccc(S(=O)(=O)n2ccc3c(OCCOCCNCc4ccc(F)cc4)cccc32)cc1	55.3*	29.8	53.9*	-2.8	59.5	6.8	23.4	x
Cc1ccc(-n2nc3c(c2NC(=O)C(C)C)CS(=O)(=O)C3)cc1	-8.6	-0.6	30.1	-5.2	-19.0	1.7	x	x
CCn1c(CNC(=O)c2ccco2)nnc1SCC(=O)Nc1cc(C(F)(F)F)ccc1Cl	4.9	-3.2	-6.9	-1.3	-9.0	5.2	x	x
O=c1c2c(nc3nc(NCc4ccccc4Cl)[nH]n13)CCC2	2.7	x	66.9*	2.6	-4.8	-0.6	-4.3	x
COC(=O)[C@@]12CCCCN1[C@H](c1ccc(-c3cccc(Cl)c3)c(OC)c1)[C@@H]1C(=O)N(C)C(=O)[C@@H]12	56.5*	17.5	72.5*	4.1	9.6	1.8	25.2	x
CCCCn1c(=O)[nH]c2nc3cc(N)ccc3nc2c1=O	x	-5.0	x	x	11.9	x	x	x
CCOc1cccc(/C=N/NC(=O)c2cc(-c3cccn3C)n[nH]2)c1O	1.0	x	62.9*	-1.7	-6.0	-0.7	62.5*	51.6*
O=C1CC[C@@H](OCc2ccccc2)CCN1CC[C@H](Sc1ccccc1)c1ccccc1	20.5	-1.2	2.7	-3.1	40.9	0.7	x	x
C[C@]12c3[nH]c4ccc(Cl)cc4c3CCN1C(=O)[C@@H](CC(=O)NCC13CC4CC(CC(C4)C1)C3)C[C@@H]2C(=O)N1CCOCC1	x	x	66.0*	12.0	x	8.9	21.8	x
O=C1CCCCC1Sc1nnc(-c2ccc3c(c2)OCO3)o1 (stereo not drawn)	-22.4	2.0	73.0*	-10.2	-0.7	-8.1	69.3*	90.0*
COCCn1c(C)cc(O)c(C(=O)Nc2cccc(Cl)c2)c1=O	-2.0	-9.1	64.9*	-6.0	-2.4	3.6	51.8*	41.6*
CC(=O)n1c2c(c3ccccc31)OC(N)=C(C#N)C2c1ccc(C(C)C)cc1 (stereo not drawn)	8.8	-13.0	59.0*	5.9	12.4	2.6	65.5*	130.6*
CC(C)c1ccc(NC(=O)C2CCN(c3ncnc4c3nc3n4CCCCC3)CC2)cc1	10.9	15.7	72.4*	-1.3	-14.4	-0.3	29.5	x
CC(=O)c1c(C)[nH]c(C(=O)Nc2ccccc2N2CCOCC2)c1C	10.6	1.6	-4.8	1.2	-18.0	0.4	x	x
COc1ccc(NC(=O)/C(Cl)=C(/Cl)S(=O)Cc2ccccc2)cn1 (stereo not drawn)	29.8	103.7*	97.6*	-9.8	x	-10.0	98.8*	0.8
CN1CCN(c2ccc([N+](=O)[O-])cc2C(=O)N2CCOCC2)CC1	10.6	-7.8	-9.0	-1.2	-3.6	-0.5	x	x
O=C(Nc1cccc(-c2nc3ccccc3o2)c1)c1ccc(N2C(=O)C3C4C=CC(C4)C3C2=O)cc1 (stereo not drawn)	20.3	4.3	58.8*	1.6	-1.7	-3.6	21.4	x
Cn1cc([N+](=O)[O-])c(C(=O)Nc2ccc(Br)cn2)n1	-30.6	-13.4	55.9*	-3.2	40.0	1.4	43.5*	90.3*
CC1CCc2c(sc(NC(=O)CCCn3cnc([N+](=O)[O-])n3)c2C(N)=O)C1 (stereo not drawn)	52.9	-0.7	5.7	-3.1	-5.6	-1.0	x	x
CCCn1c(N)c(N(CCOC)C(=O)c2c(CC)noc2C)c(=O)[nH]c1=O	x	x	9.4	-1.4	x	1.3	x	x
SMILES	T cruzi repl	Beta cell apopt	Mdm2-MdmX inh	UPR XBP1 act	CSC inhib	UPR CHOP act	Mdm2 MdmX conf	Full FLuc ctr
O=C(/C=C/c1ccccc1)/C=C/c1ccccc1	0.9	19.4	95.4*	5.7	u	10.1	21.9	x
COc1ccc(CCN(Cc2cccs2)S(=O)(=O)c2ccc(S(=O)(=O)N3CCCCCC3)cc2)cc1OC	10.6	0.1	3.4	-2.1	-3.9	-0.1	x	x
CC1CCCCN1C(=O)CSc1nc(C2CC2)nc2c1cnn2-c1ccccc1 (stereo not drawn)	28.8	x	53.9*	-3.2	x	-1.9	9.4	x
CC(C)Cn1c(N)c(C(=O)CSc2ncccn2)c(=O)n(C)c1=O	11.2	1.8	25.3	0.0	-8.3	-0.3	x	x
CNc1ccccc1C(C)(C)c1cc(-c2cccc(OC)c2)no1	15.3	61.4	13.2	1.0	x	4.0	x	x
COc1ccc(NC(=O)CSc2nc3ccccc3nc2N2CCCCC2)cc1	24.7	1.4	37.2	-2.4	-0.9	0.1	x	x
Cc1ccc(Cl)cc1Nc1nc(-c2sc(NC(=O)c3cccc(Cl)c3)nc2C)cs1	-13.1	5.3	-50.6	7.5	22.2	5.6	x	x
CN1CCc2c(sc3nc(NCCO)n(-c4cccc(Cl)c4)c(=O)c23)C1	28.0	-2.6	14.8	-0.1	-10.5	1.1	x	x
Cc1ccc(NC(=O)CCNC(=O)c2ccc(Cl)cc2)cc1C	6.3	-4.7	-27.5	-2.0	-7.0	1.6	x	x
Clc1cccc(CN2CCN(Cc3nc(CCc4ccccc4)no3)CC2)c1	46.4	-6.4	14.5	-0.3	-11.4	-0.7	x	x
COC(=O)c1nn(-c2ccc3c(c2)CCN3C(C)=O)cc1O	-4.9	6.8	50.7*	-5.3	30.3	-10.4	67.8*	31.0
COc1cccc(N2CCN(C(=O)c3ccc(CS(=O)c4ccccc4Cl)o3)CC2)c1 (stereo not drawn)	19.7	20.9	70.1*	7.7	52.2	0.2	50.8*	102.2*
COc1ccc(OCc2cccc(C(=O)O)c2)cc1	-16.8	-3.7	85.3*	-13.9	38.9	-11.2	81.4*	50.5*
